Measured values from ChEMBL document CHEMBL3868583, “6-Aryl substituted 4-(4-cyanomethyl) phenylamino quinazolines as a new class of isoform-selective PI3K-alpha inhibitors” (Eur J Med Chem, 2016).

Columns and labels:
[1] = test system: PC-3; assay: Induction of cell cycle arrest in human PC3 cells assessed as accumulation at S phase at 10 uM after 24 hrs by propidium iodide-staining based FACS analysis (reference value: 44 %); format: functional
Method in brief: (§1)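 MCF-7 or PC-3 cells treated at indicated concentrations for 24 h, pelleted, PBS-washed, fixed in ice-cold 70% ethanol overnight at 4 °C. RNase 0.2 mg/mL 1 h at 37 °C, propidium iodide 10 µg/mL 30 min dark. 10,000 events (FL2-A vs FL2-W) by flow cytometry; fractions in apoptosis/sub-G1, G1, S, G2-M.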

[2] = test system: PC-3; assay: Induction of cell cycle arrest in human PC3 cells assessed as accumulation at G1 phase at 30 uM after 24 hrs by propidium iodide-staining based FACS analysis (reference value: 39 %); format: functional; method in brief: as §1
[3] = test system: PC-3; assay: Induction of cell cycle arrest in human PC3 cells assessed as accumulation at G2 phase at 30 uM after 24 hrs by propidium iodide-staining based FACS analysis (reference value: 17 %); format: functional; method in brief: as §1
[4] = Downregulation of PI3Kbeta expression in human MCF7 cells at 30 uM by Western blot analysis; format: functional, cell-based
Method in brief: (§2)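 MCF-7 or PC-3 cells (2 × 10^6) treated with compound, lysed (1 × 10^6 cells) in cold NP-40 buffer with protease inhibitors 30 min on ice, 12,000 g 10 min 4 °C. 50 µg protein per lane on SDS-PAGE, PVDF transfer, 5% milk block, primary antibody 2 h, HRP secondary 1 h, ECL on film; β-actin internal control.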

[5] = Downregulation of PI3Kgamma expression in human MCF7 cells at 30 uM by Western blot analysis; format: functional, cell-based; method in brief: as §2
[6] = test system: MCF7; assay: Induction of cell cycle arrest in human MCF7 cells assessed as accumulation at S phase at 10 uM after 24 hrs by propidium iodide-staining based FACS analysis (reference value: 30 %); format: functional; method in brief: as §1
[7] = test system: MCF7; assay: Induction of cell cycle arrest in human MCF7 cells assessed as accumulation at S phase at 20 uM after 24 hrs by propidium iodide-staining based FACS analysis (reference value: 30 %); format: functional; method in brief: as §1
[8] = test system: MCF7; assay: Induction of apoptosis in human MCF7 cells assessed as loss of mitochondrial membrane potential at 30 uM after 24 hrs by rhodamine-123-staining based FACS analysis (reference value: 7 % ); format: functional
Method in brief: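 Cells (MCF-7 or PC-3) exposed to indicated concentrations for 24 h; rhodamine-123 (5 µM) added 1 h before end. Cells collected, PBS-washed; fluorescence of 10,000 events read in FL-1 by flow cytometry, loss of mitochondrial potential scored as decreased intensity.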

[9] = test system: Mus musculus; assay: Toxicity in Swiss mouse implanted with Swiss mouse EAC cells assessed as body weight at 25 mg/kg, ip administered for 1 to 9 days measured on day 1 (reference value: 22.8 g); format: organism-based, Ehrlich; details: in vivo
[10] = test system: Mus musculus; assay: Toxicity in Swiss mouse implanted with Swiss mouse EAC cells assessed as body weight at 25 mg/kg, ip administered for 1 to 9 days measured on day 9 (reference value: 27.7 g); format: organism-based, Ehrlich; details: in vivo
[11] = Anticancer activity against Swiss mouse EAC cells implanted in Swiss mouse assessed as tumor growth inhibition at 25 mg/kg, ip administered for 1 to 9 days measured on day 12 relative to control; format: functional; details: Ehrlich, read-out: TGI
Method in brief: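 Swiss mice given 1 × 10^7 EAC cells i.p. on day 0, randomized next day (treated n=7, control n=10). Compound given i.p. days 1-9; saline control (0.2 ml i.p.), 5-fluorouracil 20 mg/kg i.p. reference. Sacrificed day 12; ascitic fluid collected; % TGI from total peritoneal tumor cell count versus control.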

[12] = test system: Mus musculus; assay: Toxicity in Swiss mouse implanted with Swiss mouse EAT cells assessed as body weight at 15 mg/kg, ip administered for 1 to 9 days measured on day 13 (reference value: 24.1 g); format: organism-based; details: in vivo
[13] = test system: Mus musculus; assay: Toxicity in Swiss mouse implanted with Swiss mouse EAT cells assessed as mortality at 15 mg/kg, ip administered for 1 to 9 days measured on day 9 and 13; format: organism-based; details: in vivo
Method in brief: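 EAC cells harvested from 8–10-day ascitic Swiss mice; 1×10^7 cells injected intramuscularly into right thigh of Swiss male mice on day 0. Randomized next day: treated n=7, saline control n=10 (0.2 ml i.p.). Dosing i.p. days 1–9. […] Body weight and mortality tracked.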

| SMILES | Activity [1] [%] | Activity [2] [%] | Activity [3] [%] | Activity [4] [%] | Activity [5] [%] | Activity [6] [%] | Activity [7] [%] | Activity [8] [%] | Activity [9] [g] | Activity [10] [g] | inhibition in vivo at 25 mg/kg [11] [%] | Activity [12] [g] | Activity [13] |
| --- | --- | --- | --- | --- | --- | --- | --- | --- | --- | --- | --- | --- | --- |
| N#CCc1ccc(Nc2ncnc3ccc(-c4cncc5ccccc45)cc23)cc1 | 56 | 42 | 12 |  |  |  |  |  |  |  |  |  |  |
| N#CCc1ccc(Nc2ncnc3ccc(-c4ccc5[nH]ccc5c4)cc23)cc1 |  |  |  | 4 | 6 | 40 | 42 | 20 | 20.57 | 22.57 | 62 | 22.57 | Non-Toxic |
